Experimental data published in ChEMBL document CHEMBL1125297, “Synthesis and biologic activity of 2'-fluoro-2-halo derivatives of 9-beta-D-arabinofuranosyladenine” (J Med Chem, 1992).

Columns and labels:
HEp-2 = experiment: Compound was tested for cytotoxicity against HEp-2 cell lines; type: functional, cell-based; conditions: Homo sapiens
Outline: (§1)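 Cell-proliferation assay run against each named cell line. The value is the concentration that holds proliferation at 50% of untreated controls.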

L1210 = experiment: Compound was tested for cytotoxicity against L1210 cell lines; type: functional, cell-based; conditions: Mus musculus; outline: as §1
CCRF-CEM = experiment: Compound was tested for cytotoxicity against CCRF-CEM cell lines; type: functional, cell-based; conditions: Homo sapiens; outline: as §1
Mus musculus [1] = experiment: Log chance in viable tumor cells population was measured after intraperitoneal administration of 100 mg/kg; type: functional
Outline: (§2)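 CD2F1 mice were implanted ip with 10⁶ P388 leukemia cells on day 0, then treated ip. Doses are mg/kg per dose, kept at or below LD₁₀. Read-out is the log change in viable tumor cells from start to end of therapy, based on the median day of death among the animals that died.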

Mus musculus [2] = experiment: In Vivo increase in life span of dying mice implanted ip with 10E6 P388 leukemia, after ip administration of 25 mg/kg; type: functional; conditions: route intraperitoneal
Outline: (§3)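 CD2F1 mice implanted ip with 10⁶ P388 leukemia cells on day 0. Treatment ip, doses given as mg/kg per dose and kept at or below the LD10. Read-out is increase in life span against untreated controls.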

Mus musculus [3] = experiment: Tumor-free survivors of P388 leukemia infected mice was measured after ip administration of 25 mg/kg in 6 mice; type: functional; conditions: route intraperitoneal
Outline: (§4)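 CD2F1 mice received 10⁶ P388 leukemia cells ip on day 0 and were then dosed ip in mg/kg per dose, at or below the LD10. Tumor-free survivors were scored among the treated group.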

K562 = experiment: Compound was tested for cytotoxicity against K562 cell lines; type: functional, cell-based; conditions: Homo sapiens; outline: as §1
Mus musculus [4] = experiment: Log chance in viable tumor cells population was measured after intraperitoneal administration of 25 mg/kg; type: functional; outline: as §2
Mus musculus [5] = experiment: Tumor-free survivors of P388 leukemia infected mice was measured after ip administration of 100 mg/kg in 3 mice; type: functional; conditions: route intraperitoneal; outline: as §4
Mus musculus [6] = experiment: In Vivo increase in life span of dying mice implanted ip with 10E6 P388 leukemia, after ip administration of 100 mg/kg; type: functional; conditions: route intraperitoneal; outline: as §3
Mus musculus [7] = experiment: Log change in viable tumor cells population was measured at end of therapy when compared to start of therapy at dose 50 mg/kg; type: functional; outline: as §2
Mus musculus [8] = experiment: Tumor-free survivors of P388 leukemia infected mice was measured after ip administration of 30 mg/kg in 6 mice; type: functional; conditions: route intraperitoneal; outline: as §4
Mus musculus [9] = experiment: In Vivo increase in life span of dying mice implanted ip with 10E6 P388 leukemia, after ip administration of 200 mg/kg; type: functional; conditions: route intraperitoneal; outline: as §3
Mus musculus [10] = experiment: Log change in viable tumor cells population was measured at end of therapy when compared to start of therapy at dose 30 mg/kg; type: functional; outline: as §2
Mus musculus [11] = experiment: Log change in viable tumor cells population was measured at end of therapy when compared to start of therapy at dose 200 mg/kg; type: functional; outline: as §2
Mus musculus [12] = experiment: Tumor-free survivors of P388 leukemia infected mice was measured after ip administration of 50 mg/kg in 6 mice; type: functional; conditions: route intraperitoneal; outline: as §4
Mus musculus [13] = experiment: Tumor-free survivors of P388 leukemia infected mice was measured after ip administration of 200 mg/kg in 6 mice; type: functional; conditions: route intraperitoneal; outline: as §4
Mus musculus [14] = experiment: In Vivo increase in life span of dying mice implanted ip with 10E6 P388 leukemia, after ip administration of 50 mg/kg; type: functional; conditions: route intraperitoneal; outline: as §3
Mus musculus [15] = experiment: In Vivo increase in life span of dying mice implanted ip with 10E6 P388 leukemia, after ip administration of 30 mg/kg; type: functional; conditions: route intraperitoneal; outline: as §3
Mus musculus [16] = experiment: Tumor-free survivors of P388 leukemia infected mice was measured after ip administration of 200 mg/kg in 3 mice; type: functional; conditions: route intraperitoneal; outline: as §4
Mus musculus [17] = experiment: Log chance in viable tumor cells population was measured after intraperitoneal administration of 200 mg/kg; type: functional; outline: as §2
Mus musculus [18] = experiment: Tumor-free survivors of P388 leukemia infected mice was measured after ip administration of 100 mg/kg in 5 mice; type: functional; conditions: route intraperitoneal; outline: as §4
Mus musculus [19] = experiment: Log chance in viable tumor cells population was measured after intraperitoneal administration of 20 mg/kg; type: functional; outline: as §2
Mus musculus [20] = experiment: Tumor-free survivors of P388 leukemia infected mice was measured after ip administration of 25 mg/kg in 5 mice; type: functional; conditions: route intraperitoneal; outline: as §4
Mus musculus [21] = experiment: In Vivo increase in life span of dying mice implanted ip with 10E6 P388 leukemia, after ip administration of 20 mg/kg; type: functional; conditions: route intraperitoneal; outline: as §3
Mus musculus [22] = experiment: Tumor-free survivors of P388 leukemia infected mice was measured after ip administration of 20 mg/kg in 6 mice; type: functional; conditions: route intraperitoneal; outline: as §4

SMILES	IC50 (HEp-2) [nM]	IC50 (L1210) [nM]	IC50 (CCRF-CEM) [nM]	IC50 (K562) [nM]	further results
Nc1nc(F)nc2c1ncn2[C@H]1C[C@H](O)[C@@H](CO)O1	200	900	200		
Nc1nc(F)nc2c1ncn2[C@@H]1O[C@H](CO)[C@@H](O)[C@@H]1F	340	380	140	300	Log change (Mus musculus [1]): -1.8; ILS at 25 mg/kg (Mus musculus [2]): 81%; Tumor free survivors (Mus musculus [3]): 0; Log change (Mus musculus [4]): -0.1; Tumor free survivors (Mus musculus [5]): 0; ILS at 100 mg/kg (Mus musculus [6]): 63%
Nc1nc(Cl)nc2c1ncn2[C@@H]1O[C@H](CO)[C@@H](O)[C@H]1O	3000	< 3000	10000		
Nc1nc(Br)nc2c1ncn2[C@@H]1O[C@H](CO)[C@@H](O)[C@H]1F	220	260	20	50	Log change (Mus musculus [7]): 1.6; Tumor free survivors (Mus musculus [8]): 0; ILS at 200 mg/kg (Mus musculus [9]): 33%; Log change (Mus musculus [10]): -1; Log change (Mus musculus [11]): 0.1; Tumor free survivors (Mus musculus [12]): 0; Tumor free survivors (Mus musculus [13]): 0; ILS at 50 mg/kg (Mus musculus [14]): 41%; ILS at 30 mg/kg (Mus musculus [15]): 100%
Nc1nc(Br)nc2c1ncn2[C@H]1C[C@H](O)[C@@H](CO)O1	20	900	20		
Nc1nc(Br)nc2c1ncn2C1O[C@H](CO)[C@@H](O)[C@H]1O (some centres not stated)	4000	3000			
Nc1nc(Cl)nc2c1ncn2[C@H]1C[C@H](O)[C@@H](CO)O1 [CLADRIBINE]	30	70	3		
Nc1nc(Cl)nc2c1ncn2[C@@H]1O[C@H](CO)[C@@H](O)[C@@H]1F [CLOFARABINE]	12	230	50	3	Log change (Mus musculus [1]): -0.3; Tumor free survivors (Mus musculus [16]): 0; ILS at 25 mg/kg (Mus musculus [2]): 118%; Log change (Mus musculus [17]): -1.6; Tumor free survivors (Mus musculus [18]): 0; Log change (Mus musculus [19]): -6.6; ILS at 200 mg/kg (Mus musculus [9]): 59%; Tumor free survivors (Mus musculus [20]): 0; Log change (Mus musculus [4]): -2.8; ILS at 20 mg/kg (Mus musculus [21]): 220%; Tumor free survivors (Mus musculus [22]): 1; ILS at 100 mg/kg (Mus musculus [6]): 38%
Nc1nc(F)nc2c1ncn2[C@@H]1O[C@H](CO)[C@@H](O)[C@@H]1O [FLUDARABINE]	9000	3000	400	150	
